# Test results reported in ChEMBL document CHEMBL4665627 (Eur J Med Chem, 2019).
# The source made the active and inactive calls. No cut-off for these calls is given here.
# Columns and labels:
# Klebsiella pneumoniae [1] = experiment: Potentiation of cefathiamidine-induced antibacterial activity against Klebsiella pneumoniae assessed as fold reduction in cefathiamidine MIC by CLSI protocol based two fold serial dilution method; type: functional
# Escherichia coli [2] = experiment: Synergistic antibacterial activity against Escherichia coli assessed as fractional inhibitory concentration index in presence of cefathiamidine by CLSI protocol based two fold serial dilution method; type: functional
# Klebsiella pneumoniae [3] = experiment: Synergistic antibacterial activity against Klebsiella pneumoniae assessed as fractional inhibitory concentration index in presence of cefathiamidine by CLSI protocol based two fold serial dilution method; type: functional
# Staphylococcus aureus [4] = experiment: Additive antibacterial activity against Staphylococcus aureus assessed as fractional inhibitory concentration index in presence of cefathiamidine by CLSI protocol based two fold serial dilution method; type: functional
# Staphylococcus aureus [5] = experiment: Synergistic antibacterial activity against methicillin-resistant Staphylococcus aureus assessed as fractional inhibitory concentration index in presence of cefathiamidine by CLSI protocol based two fold serial dilution method; type: functional
# Method in brief: (§1)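 Checkerboard-type pairing, with each agent tested alone and combined by CLSI two-fold serial dilution. MICs are from three independent experiments. FIC index = (MIC of A combined/MIC of A alone) + (MIC of B combined/MIC of B alone). An index ≤1 is read as synergistic and 1–2 as additive.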
# Escherichia coli [6] = experiment: Antibacterial activity against Escherichia coli assessed as bacterial growth inhibition in presence of cefathiamidine by CLSI protocol based two fold serial dilution method; type: functional
# Method in brief: (§2)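 Two-fold serial broth dilution in 96-well plates following CLSI; MIC (mM) taken as the lowest concentration giving complete growth inhibition; MIC values from three independent experiments.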
# Klebsiella pneumoniae [7] = experiment: Antibacterial activity against Klebsiella pneumoniae assessed as bacterial growth inhibition in presence of cefathiamidine by CLSI protocol based two fold serial dilution method; type: functional; method in brief: as §2
# Staphylococcus aureus [8] = experiment: Antibacterial activity against Staphylococcus aureus assessed as bacterial growth inhibition in presence of cefathiamidine by CLSI protocol based two fold serial dilution method; type: functional; method in brief: as §2
# Staphylococcus aureus [9] = experiment: Antibacterial activity against methicillin-resistant Staphylococcus aureus assessed as bacterial growth inhibition in presence of cefathiamidine by CLSI protocol based two fold serial dilution method; type: functional; method in brief: as §1
# DNA [10] = experiment: Competitive binding affinity to Klebsiella pneumoniae DNA assessed as increase in DNA intercalation by measuring increase in absorbance at around 260 nm by UV spectroscopy; type: nucleic-acid assay
# Method in brief: (§3)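 Competitive binding with neutral red as spectral probe on K. pneumoniae DNA, monitored by UV-vis absorption spectroscopy.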
# DNA [11] = experiment: Competitive binding affinity to Klebsiella pneumoniae DNA assessed as increase in DNA-NR probe absorption intensity at wavelength of 460 nm by UV spectroscopy; type: nucleic-acid assay; method in brief: as §3
# DNA [12] = experiment: Competitive binding affinity to Klebsiella pneumoniae DNA assessed as intercalating activity by measuring decrease in DNA-NR probe absorption spectra at wavelength of 530 nm by UV spectroscopy; type: nucleic-acid assay; method in brief: as §3
# DNA [13] = experiment: Binding affinity to Klebsiella pneumoniae DNA assessed as hyperchromic shift by UV-Vis spectroscopy; type: nucleic-acid assay
# Method in brief: (§4)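 DNA isolated from K. pneumoniae held at fixed concentration while test compound is added in stepwise, proportional increments; UV-vis absorption spectra recorded, following the 260 nm DNA band.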
# DNA [14] = experiment: Binding affinity to Klebsiella pneumoniae DNA assessed as intercalating activity by measuring intrinsic binding constant by UV-Vis spectroscopy; type: nucleic-acid assay; method in brief: as §4
# DNA [15] = experiment: Binding affinity to Klebsiella pneumoniae DNA assessed as red shift in absorption spectra by UV-Vis spectroscopy; type: nucleic-acid assay; method in brief: as §4
# DNA [16] = experiment: Binding affinity to Klebsiella pneumoniae DNA assessed as increase in absorption peak of DNA by UV-Vis spectroscopy; type: nucleic-acid assay; method in brief: as §4
# Klebsiella pneumoniae [17] = experiment: Induction of membrane permeabilization in Klebsiella pneumoniae at 12 times MIC measured after 1 hr by propidium iodide staining based fluorescence assay; type: functional, organism-based
# [18] = Cytotoxicity against mouse RAW264.7 cells assessed as cell viability at 128 ug/ml after 72 hrs by MTT assay relative to control; type: cell-based; conditions: at 128 µg/mL, read-out: Activity
# Method in brief: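 RAW 264.7 mouse macrophage cells exposed to test compound; viability by colorimetric MTT proliferation assay; standard deviation from three independent experiments.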
# Klebsiella pneumoniae [19] = experiment: Bactericidal activity against Klebsiella pneumoniae assessed as log reduction in viable bacteria at 4 times MIC incubated for 1 hr followed by plating on agar plate and measured after 24 hrs by time kill assay; type: functional
# Method in brief: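 Time-kill kinetics for K. pneumoniae at 4 × MIC.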
# Klebsiella pneumoniae [20] = experiment: Antibacterial activity against Klebsiella pneumoniae measured every 24 hrs after 10 passages by serial dilution method; type: functional, organism-based
# [21] = Inhibition of Saccharomyces cerevisiae CGMCC 2.145 chitin synthase using GlcNAc and UDP-GlcNAc as substrate incubated for 60 mins by microplate reader analysis
# Method in brief: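 Chitin synthase IC50 determined from concentration–inhibition curves.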
# Saccharomyces cerevisiae = experiment: Inhibition of Saccharomyces cerevisiae CGMCC 2.145 chitin synthase at 300 ug/ml using GlcNAc and UDP-GlcNAc as substrate incubated for 60 mins by microplate reader analysis relative to control; conditions: dose 300.0 µg/ml
# Method in brief: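 Chitin synthase inhibition ratio measured at 300 µg/mL test compound, relative to untreated control.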
# DNA gyrase = DNA gyrase (Escherichia coli, UniProt P0AES4+P0AES6); experiment: Inhibition of Escherichia coli DNA gyrase holoenzyme assessed as reduction in pBR322 DNA supercoiling using pBR322 plasmid DNA as substrate incubated for 90 mins in presence of ATP by ethidium bromide staining based agarose gel electrophoresis analysis; type: protein-complex assay
# Pseudomonas aeruginosa [22] = experiment: Antibacterial activity against Pseudomonas aeruginosa assessed as inhibition of bacterial growth after 24 hrs by CLSI protocol based two fold serial dilution method; type: functional; method in brief: as §2
# Candida parapsilosis = experiment: Antifungal activity against Candida parapsilosis ATCC 22019 assessed as inhibition of fungal growth after 24 hrs by CLSI protocol based two fold serial dilution method; type: functional; conditions: Lodderomyces parapsilosis; method in brief: as §2
# Aspergillus fumigatus = experiment: Antifungal activity against Aspergillus fumigatus assessed as inhibition of fungal growth after 24 hrs by CLSI protocol based two fold serial dilution method; type: functional; method in brief: as §2
# Candida tropicalis = experiment: Antifungal activity against Candida tropicalis assessed as inhibition of fungal growth after 24 hrs by CLSI protocol based two fold serial dilution method; type: functional; method in brief: as §2
# Candida albicans [23] = experiment: Antifungal activity against Candida albicans ATCC 90023 assessed as inhibition of fungal growth after 24 hrs by CLSI protocol based two fold serial dilution method; type: functional; method in brief: as §2
# Candida albicans [24] = experiment: Antifungal activity against Candida albicans assessed as inhibition of fungal growth after 24 hrs by CLSI protocol based two fold serial dilution method; type: functional; method in brief: as §2
# Acinetobacter baumannii = experiment: Antibacterial activity against Acinetobacter baumannii assessed as inhibition of bacterial growth after 24 hrs by CLSI protocol based two fold serial dilution method; type: functional; method in brief: as §2
# Pseudomonas aeruginosa [25] = experiment: Antibacterial activity against Pseudomonas aeruginosa ATCC 27853 assessed as inhibition of bacterial growth after 24 hrs by CLSI protocol based two fold serial dilution method; type: functional; method in brief: as §2
# Escherichia coli [26] = experiment: Antibacterial activity against Escherichia coli ATCC 25922 assessed as inhibition of bacterial growth after 24 hrs by CLSI protocol based two fold serial dilution method; type: functional; method in brief: as §2
# Escherichia coli [27] = experiment: Antibacterial activity against Escherichia coli assessed as inhibition of bacterial growth after 24 hrs by CLSI protocol based two fold serial dilution method; type: functional; method in brief: as §2
# Klebsiella pneumoniae [28] = experiment: Antibacterial activity against Klebsiella pneumoniae assessed as inhibition of bacterial growth after 24 hrs by CLSI protocol based two fold serial dilution method; type: functional; method in brief: as §2
# Staphylococcus aureus [29] = experiment: Antibacterial activity against Staphylococcus aureus ATCC 29213 assessed as inhibition of bacterial growth after 24 hrs by CLSI protocol based two fold serial dilution method; type: functional
# Staphylococcus aureus [30] = experiment: Antibacterial activity against Staphylococcus aureus ATCC 25923 assessed as inhibition of bacterial growth after 24 hrs by CLSI protocol based two fold serial dilution method; type: functional; method in brief: as §2
# Staphylococcus aureus [31] = experiment: Antibacterial activity against Staphylococcus aureus assessed as inhibition of bacterial growth after 24 hrs by CLSI protocol based two fold serial dilution method; type: functional; method in brief: as §2
# Enterococcus faecalis = experiment: Antibacterial activity against Enterococcus faecalis assessed as inhibition of bacterial growth after 24 hrs by CLSI protocol based two fold serial dilution method; type: functional; method in brief: as §2
# Staphylococcus aureus [32] = experiment: Antibacterial activity against methicillin-resistant Staphylococcus aureus N315 assessed as inhibition of bacterial growth after 24 hrs by CLSI protocol based two fold serial dilution method; type: functional
# DNA [33] = experiment: Binding affinity to Klebsiella pneumoniae DNA assessed as cleavage of DNA at 50 uM and pH 7.4 and 37 °C incubated for 6 hrs by gel electrophoresis analysis
smiles,measurement,setting,value
CCn1cc(-c2csc(N)n2)c(=O)c2cc(F)c(N3CCN(CC#N)CC3)cc21,fold change (FC),Klebsiella pneumoniae [1],2
same,fractional inhibitory concentration index (FICI),Escherichia coli [2],0.73
same,fractional inhibitory concentration index (FICI),Klebsiella pneumoniae [3],0.7
same,fractional inhibitory concentration index (FICI),Staphylococcus aureus [4],1.12
same,fractional inhibitory concentration index (FICI),Staphylococcus aureus [5],0.61
same,MIC,Escherichia coli [6],10 µM
same,MIC,Klebsiella pneumoniae [7],1 µM
same,MIC,Staphylococcus aureus [8],10 µM
same,MIC,Staphylococcus aureus [9],2 µM
same,Activity,DNA [10],Active
same,Activity,DNA [11],Active
same,Activity,DNA [12],Active
same,Activity,DNA [13],Active
same,K,DNA [14],1.43 10^4L/mol
same,Activity,DNA [15],Active
same,Activity,DNA [16],Active
same,Activity,Klebsiella pneumoniae [17],Active
same,"viability at 72 h, 128 ug/ml",[18],80.2%
same,Activity,Klebsiella pneumoniae [19],>2.5 log10CFU/ml
same,Activity,Klebsiella pneumoniae [20],Active
same,IC50,[21],180 µM
same,inhibition,Saccharomyces cerevisiae,64.6%
same,IC50,DNA gyrase,16.7 µM
same,MIC,Pseudomonas aeruginosa [22],19 µM
same,MIC,Candida parapsilosis,19 µM
same,MIC,Aspergillus fumigatus,19 µM
same,MIC,Candida tropicalis,39 µM
same,MIC,Candida albicans [23],10 µM
same,MIC,Candida albicans [24],10 µM
same,MIC,Acinetobacter baumannii,19 µM
same,MIC,Pseudomonas aeruginosa [25],19 µM
same,MIC,Escherichia coli [26],10 µM
same,MIC,Escherichia coli [27],39 µM
same,MIC,Klebsiella pneumoniae [28],5 µM
same,MIC,Staphylococcus aureus [29],10 µM
same,MIC,Staphylococcus aureus [30],10 µM
same,MIC,Staphylococcus aureus [31],10 µM
same,MIC,Enterococcus faecalis,19 µM
same,MIC,Staphylococcus aureus [32],19 µM
same,Activity,DNA [33],inactive
